Published values gathered from unrelated publications.
Lines come from different studies, so protocols differ.
Target: Serine/threonine-protein kinase PAK 6 (PAK6, Homo sapiens, UniProt Q9NQU5)

SMILES	test	setting	endpoint	result
CCOCCn1cc(C(=O)Nc2ccc(-n3nc(-c4cccnc4)cc3C(F)(F)F)cn2)ccc1=O	cell-free assay, competition with immobilised ligand	1 µM	remaining binding	100%
Cc1sc(C(=O)NC2COC2)cc1-n1cc(NC(=O)Nc2c(F)cccc2Cl)cn1	enzyme activity, inhibitor	10 µM	remaining activity	99.9%
CC(C)(O)c1cncc(-c2nc3ccc(F)cc3n2C2CC2)c1	cell-free assay, competition with immobilised ligand	1 µM	remaining binding	100%
CCN(CC)CCNC(=O)c1c(C)[nH]c(/C=C2\C(=O)Nc3ccc(F)cc32)c1C	enzyme activity, inhibitor	0.3 µM	inhibition	-11%
Cc1ccc(Nc2nccc(N(C)c3ccc4c(C)n(C)nc4c3)n2)cc1S(N)(=O)=O	cell-free assay, inhibitor	0.5 µM	remaining signal	105%
CC/C(=N\NC(=O)NCc1cccc(O)c1)c1ccc(O)c(C)c1O	enzyme activity, inhibitor	0.1 µM	inhibition	1.5%
CCc1ccccc1C(=O)Nc1n[nH]c2c(C)c(F)c(C3C(C#N)=C(C)N(C)C(C)=C3C#N)cc12	cell-free assay, competition with immobilised ligand	1 µM	remaining binding	93%
Cc1cc(NC(=O)c2cccc3cc(-c4cccc5[nH]nc(N)c45)ccc23)ccc1F	enzyme activity, inhibitor	0.1 µM	activity vs control	104%
COc1cc(Nc2cnc(C#N)c(O[C@H](C)CN(C)C)n2)ncc1-c1cnn(C)c1	enzyme activity, inhibitor, radiometric	1 µM	remaining activity	77%
Oc1cccc(-c2nc(N3CCOCC3)c3oc4ncccc4c3n2)c1	enzyme activity, inhibitor	10 µM	remaining activity	108%
Nc1nc(Nc2ccc(S(N)(=O)=O)cc2)nn1C(=O)c1c(F)cccc1F	cell-free assay	0.5 µM	remaining signal	101%
O=C(NCc1ncc(C(F)(F)F)cc1Cl)c1ccc2c(c1)C1(CCS(=O)(=O)CC1)[C@H](C1CC1)N2S(=O)(=O)c1ccc(F)cc1	cell-free assay, competition with immobilised ligand	1 µM	remaining binding	100%
CC(C)(C)c1nc2c(s1)c1nc(N)ncc1c1ccc(NS(=O)(=O)c3c(F)cccc3F)c(F)c12	enzyme activity, inhibitor, radiometric	1 µM	remaining activity	89%
O=C(NCCCC1CCCCC1)c1ccc(CNC(=O)c2cnn(-c3ccccc3)c2C(F)(F)F)cc1	cell-free assay, competition with immobilised ligand	0.1 µM	remaining binding	100%
CCCS(=O)(=O)Nc1ccc(F)c(C(=O)c2c[nH]c3ncc(-c4ccc(Cl)cc4)cc23)c1F	enzyme activity, inhibitor	1 µM	inhibition	< 20%
FC(F)c1nc2ccccc2n1-c1nc(N2CCOCC2)nc(N2CCOCC2)n1	enzyme activity, inhibitor	10 µM	remaining activity	93%
COc1cc(Cl)c(C(=O)N[C@@H](CN[C@H]2CC[C@@H](N)CC2)Cc2ccc(C#N)cc2)cc1-c1ccc(CN[C@H](C)c2ccc(C)cc2)o1	enzyme activity, inhibitor	1 µM	remaining activity	95%
Cc1ccc(NC(=O)c2ccc(C)c(C(F)(F)F)c2)cc1C#Cc1nn(C2CCC(O)CC2)c2ncnc(N)c12 (centres unmarked)	cell-free assay	10 µM	remaining signal	92%
COc1cc2ncnc(Nc3ccc(Oc4ccccc4)c(C)c3C)c2cc1OC	enzyme activity, inhibitor	1 µM	inhibition	-6%
CNC(=O)c1cc(Oc2ccc(NC(=O)Nc3ccc(Cl)c(C(F)(F)F)c3)cc2)ccn1	enzyme activity, inhibitor	10 µM	inhibition	-29%
Nc1nc(Nc2ccccc2)sc1C(=O)c1c(F)cccc1F	enzyme activity, inhibitor	10 µM	remaining activity	87%
CC(=O)N1CCC(c2ccc(C(=O)NC3=NCCN3)cc2C(F)(F)F)CC1	cell-free assay, competition with immobilised ligand	1 µM	remaining binding	100%
CN(C)c1nccc(-c2cnn3ncccc23)n1	binding	1 µM	remaining binding	100%
COc1cc(/C=C/C(=O)CC(=O)/C=C/c2ccc(O)c(OC)c2)ccc1O	enzyme activity, inhibitor	1 µM	activity vs control	82%
O=C1Nc2ccc(Cl)cc2C1=Cc1cc(Cl)c(O)c(Cl)c1	cell-free assay	0.5 µM	remaining signal	97%
Cn1cc(Cl)c2c(Oc3c(F)cc(Nc4cc(Cl)nc(N)n4)cc3F)ccnc21	cell-free assay, competition with immobilised ligand	0.1 µM	remaining binding	100%
Nc1ncnc2occ(-c3ccc(NC(=O)Nc4cc(C(F)(F)F)ccc4F)cc3)c12	cell-free assay, inhibitor	20 µM	remaining signal	53%
CSc1cccnc1N1CCN(Cc2nc3ccccc3[nH]2)CC1	cell-free assay, competition with immobilised ligand	1 µM	remaining binding	100%
FC(F)(F)Oc1cccc(-c2cnc3ccc(-c4ccncc4)nn23)c1	enzyme activity, inhibitor, radiometric	5 µM	activity vs control	90%
